Key:
[1] = target: Multidrug resistance-associated protein 1 (Homo sapiens, UniProt P33527); assay: Inhibition of ABCC1 (unknown origin)-mediated calcein-AM efflux expressed in HEK293 cells at 5 uM after 30 mins by flow cytometric analysis; assay type: cell-based; conditions: hek293, 0.5 h
[2] = target: T1, Broad substrate specificity ATP-binding cassette transporter ABCG2 (Homo sapiens, UniProt Q9UNQ0); assay: Inhibition of human ABCG2 ATPase activity expressed in Sf9 insect cell membranes at 2 uM after 30 mins by colorimetric analysis relative to basal control in presence of sodium orthovanadate; conditions: sf9, 0.5 h
T1 sequence (Q9UNQ0 whole entry): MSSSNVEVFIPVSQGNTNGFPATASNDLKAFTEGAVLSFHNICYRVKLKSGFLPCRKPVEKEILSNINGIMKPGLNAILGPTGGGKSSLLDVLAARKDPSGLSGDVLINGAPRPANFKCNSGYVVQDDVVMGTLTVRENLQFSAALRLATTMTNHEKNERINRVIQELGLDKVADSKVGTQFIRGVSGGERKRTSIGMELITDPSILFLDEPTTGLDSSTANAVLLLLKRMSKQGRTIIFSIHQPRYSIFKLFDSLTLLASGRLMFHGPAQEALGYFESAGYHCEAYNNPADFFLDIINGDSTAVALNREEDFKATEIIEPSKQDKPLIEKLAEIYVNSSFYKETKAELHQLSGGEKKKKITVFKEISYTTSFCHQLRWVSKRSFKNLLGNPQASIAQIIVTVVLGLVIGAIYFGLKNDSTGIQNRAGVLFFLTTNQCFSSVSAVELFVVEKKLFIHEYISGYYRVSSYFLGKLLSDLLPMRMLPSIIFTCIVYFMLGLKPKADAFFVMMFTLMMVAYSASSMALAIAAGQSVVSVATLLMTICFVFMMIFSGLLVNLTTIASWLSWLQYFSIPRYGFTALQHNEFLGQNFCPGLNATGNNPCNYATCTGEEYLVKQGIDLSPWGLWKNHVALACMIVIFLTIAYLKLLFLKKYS
In short: (§1)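 Basal vanadate-sensitive ATPase assay on cholesterol-loaded membranes from human ABCG2-expressing Sf9 cells (0.5 mg/mL; 10 μg/sample). Buffer: 50 mM Tris-HCl, 50 mM NaCl, pH 8.0, with azide, ouabain, DTT and EGTA, ± 0.33 mM orthovanadate. Compound at 2 μM, or substrates nilotinib 0.1 μM, quercetin 2 μM, prazosin 20 μM. ATP-Mg 3.9 mM, 30 min at 37 °C. Phosphate read by molybdate/ascorbate at 880 nm.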

ABCG2 [3] = target: T2, ABCG2 (Homo sapiens, UniProt Q9UNQ0); assay: Inhibition of ABCG2 (unknown origin)-mediated pheophorbide A efflux expressed in HEK293 cells at 1 to 5 uM after 30 mins by flow cytometric analysis relative to control; assay type: cell-based; conditions: HEK293 cells expressing ABCG2, probe pheophorbide A, read-out: Imax
T2 sequence (Q9UNQ0 whole entry): T1 sequence (Q9UNQ0 whole entry)
In short: (§2)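 Cells seeded at 1.5 × 10^5 cells/well and grown 48 h were exposed to BODIPY-prazosin (0.2 μM) or pheophorbide A (2 μM) for 30 min at 37 °C with or without compound. After washing and trypsinization, intracellular fluorescence was read by flow cytometry (FL4, ≥10 000 events). Percent inhibition = (C−M)/(Cev−M)×100, where Cev is from ABCG2-negative control cells.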

[4] = target: T1, Broad substrate specificity ATP-binding cassette transporter ABCG2; assay: Inhibition of ABCG2-mediated mitoxantrone efflux in mitoxantrone-selected human H460 cells after 30 mins by flow cytometric analysis; assay type: cell-based
[5] = target: T1, Broad substrate specificity ATP-binding cassette transporter ABCG2; assay: Inhibition of ABCG2 (unknown origin)-mediated BODIPY-prazosin efflux expressed in HEK293 cells at 1 to 5 uM after 30 mins by flow cytometric analysis; assay type: cell-based; conditions: hek293, 0.5 h; in short: as §2
ABCG2 [6] = target: T2, ABCG2; assay: Inhibition of ABCG2 in mitoxantrone-selected human H460 cells assessed as reversal of mitoxantrone-resistance at 1 uM after 72 hrs by MTT assay relative to control; assay type: cell-based; conditions: probe mitoxantrone
[7] = target: T1, Broad substrate specificity ATP-binding cassette transporter ABCG2; assay: Binding affinity to ABCG2 (unknown origin) expressed in HEK293 cells assessed as modulation of 5D3 binding at 5 uM after 45 mins by flow cytometric analysis relative to Ko143; assay type: cell-based; conditions: hek293, 0.75 h
In short: (§3)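 5D3 shift assay on ABCG2-transfected HEK293 cells (0.5 × 10^6 cells/tube) in PBS with 0.5% BSA. Compound at 2 or 5 μM plus 5D3 anti-ABCG2 antibody or isotype control (1 μg/mL), 45 min at 37 °C. Anti-mouse Alexa Fluor 488 secondary (3 μg/mL), 30 min at 37 °C. Binding read by flow cytometry, expressed relative to 2 μM Ko143 (100%). Mean ± SD of ≥3 independent experiments.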

ABCG2 [8] = target: T2, ABCG2; assay: Inhibition of ABCG2 in mitoxantrone-selected human H460 cells assessed as reversal of mitoxantrone-resistance at 0.2 uM after 72 hrs by MTT assay relative to control; assay type: cell-based; conditions: probe mitoxantrone
[9] = target: ATP-dependent translocase ABCB1 (Homo sapiens, UniProt P08183); assay: Inhibition of ABCB1 (unknown origin)-mediated rhodamine 123 efflux expressed in mouse NIH/3T3 cells at 5 uM after 30 mins by flow cytometric analysis; assay type: cell-based; conditions: nih/3t3, 0.5 h
[10] = target: T1, Broad substrate specificity ATP-binding cassette transporter ABCG2; assay: Inhibition of ABCG2 (unknown origin)-mediated mitoxantrone efflux expressed in HEK293 cells after 30 mins by flow cytometric analysis; assay type: cell-based
ABCG2 [11] = target: T2, ABCG2; assay: Inhibition of ABCG2-mediated mitoxantrone efflux in mitoxantrone-selected human H460 cells at 5 to 10 uM after 30 mins by flow cytometric analysis relative to control; assay type: cell-based; conditions: probe mitoxantrone, read-out: Imax
[12] = target: T1, Broad substrate specificity ATP-binding cassette transporter ABCG2; assay: Inhibition of human ABCG2 expressed in Sf9 insect cell membranes assessed as inhibition of quercetin-stimulated ATPase activity after 30 mins by colorimetric analysis in presence of sodium orthovanadate; conditions: for inhibition (INH): human, sf9, 0.5 h
In short: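 Quercetin (2 μM)-stimulated vanadate-sensitive ATPase assay on cholesterol-loaded ABCG2 Sf9 membranes (10 μg/sample) in Tris/NaCl buffer, pH 8.0. Compound at 0.01, 0.03, 0.5 and 2 μM. ATP-Mg 3.9 mM, 30 min at 37 °C. Released phosphate read colorimetrically at 880 nm. IC50 estimated as 50% inhibition of initial activity; three independent experiments.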

[13] = target: T1, Broad substrate specificity ATP-binding cassette transporter ABCG2; assay: Binding affinity to ABCG2 (unknown origin) expressed in HEK293 cells assessed as modulation of 5D3 binding at 2 uM after 45 mins by flow cytometric analysis relative to Ko143; assay type: cell-based; conditions: hek293, 0.75 h; in short: as §3
ABCG2 [14] = target: T2, ABCG2; assay: Inhibition of ABCG2 (unknown origin)-mediated mitoxantrone efflux expressed in HEK293 cells at 5 to 10 uM after 30 mins by flow cytometric analysis relative to control; assay type: cell-based; conditions: HEK293 cells expressing ABCG2, probe mitoxantrone, read-out: Imax
[15] = target: T1, Broad substrate specificity ATP-binding cassette transporter ABCG2; assay: […] expressed in Sf9 insect cell membranes at 0.1 uM after 30 mins by colorimetric analysis relative to basal control in presence of sodium orthovanadate; conditions: sf9, 0.5 h; in short: as §1
[16] = target: T1, Broad substrate specificity ATP-binding cassette transporter ABCG2; assay: […] expressed in Sf9 insect cell membranes at 20 uM after 30 mins by colorimetric analysis relative to basal control in presence of sodium orthovanadate; conditions: sf9, 0.5 h; in short: as §1

ATP-dependent translocase ABCB1, sequence (P08183 whole entry): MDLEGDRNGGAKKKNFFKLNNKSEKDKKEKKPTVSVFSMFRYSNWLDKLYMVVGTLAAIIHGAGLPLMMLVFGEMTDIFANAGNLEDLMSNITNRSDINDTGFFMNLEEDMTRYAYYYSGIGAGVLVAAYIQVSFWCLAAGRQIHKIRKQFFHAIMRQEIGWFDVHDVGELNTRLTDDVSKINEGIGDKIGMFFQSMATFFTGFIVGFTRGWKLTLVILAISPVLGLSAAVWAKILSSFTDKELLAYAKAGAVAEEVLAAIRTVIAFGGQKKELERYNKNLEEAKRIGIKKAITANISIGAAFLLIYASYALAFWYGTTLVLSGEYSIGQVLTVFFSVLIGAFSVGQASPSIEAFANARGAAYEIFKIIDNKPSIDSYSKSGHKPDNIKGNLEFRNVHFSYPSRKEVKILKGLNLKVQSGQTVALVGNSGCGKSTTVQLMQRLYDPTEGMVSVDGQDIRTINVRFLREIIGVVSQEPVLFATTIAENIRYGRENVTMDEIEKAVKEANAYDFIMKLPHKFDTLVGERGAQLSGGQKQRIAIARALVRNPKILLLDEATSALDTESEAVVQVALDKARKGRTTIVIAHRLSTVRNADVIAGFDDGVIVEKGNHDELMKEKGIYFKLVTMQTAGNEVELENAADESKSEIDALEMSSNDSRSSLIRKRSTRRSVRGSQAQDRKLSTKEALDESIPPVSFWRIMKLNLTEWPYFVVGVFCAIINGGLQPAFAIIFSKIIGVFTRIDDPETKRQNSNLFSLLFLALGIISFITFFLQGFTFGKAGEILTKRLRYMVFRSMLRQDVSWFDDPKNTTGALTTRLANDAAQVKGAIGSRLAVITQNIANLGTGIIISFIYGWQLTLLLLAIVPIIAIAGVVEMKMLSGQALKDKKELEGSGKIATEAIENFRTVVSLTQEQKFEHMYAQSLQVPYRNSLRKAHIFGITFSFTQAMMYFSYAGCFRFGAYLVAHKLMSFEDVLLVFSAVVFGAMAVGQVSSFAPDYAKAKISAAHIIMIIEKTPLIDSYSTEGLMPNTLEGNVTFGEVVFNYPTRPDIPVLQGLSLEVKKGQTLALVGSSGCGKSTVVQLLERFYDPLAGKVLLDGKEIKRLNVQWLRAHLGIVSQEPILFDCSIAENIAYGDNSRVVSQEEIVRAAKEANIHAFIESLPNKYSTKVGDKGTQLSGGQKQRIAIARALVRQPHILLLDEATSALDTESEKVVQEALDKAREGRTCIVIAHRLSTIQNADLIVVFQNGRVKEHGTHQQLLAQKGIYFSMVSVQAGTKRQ
Multidrug resistance-associated protein 1, sequence (P33527 whole entry): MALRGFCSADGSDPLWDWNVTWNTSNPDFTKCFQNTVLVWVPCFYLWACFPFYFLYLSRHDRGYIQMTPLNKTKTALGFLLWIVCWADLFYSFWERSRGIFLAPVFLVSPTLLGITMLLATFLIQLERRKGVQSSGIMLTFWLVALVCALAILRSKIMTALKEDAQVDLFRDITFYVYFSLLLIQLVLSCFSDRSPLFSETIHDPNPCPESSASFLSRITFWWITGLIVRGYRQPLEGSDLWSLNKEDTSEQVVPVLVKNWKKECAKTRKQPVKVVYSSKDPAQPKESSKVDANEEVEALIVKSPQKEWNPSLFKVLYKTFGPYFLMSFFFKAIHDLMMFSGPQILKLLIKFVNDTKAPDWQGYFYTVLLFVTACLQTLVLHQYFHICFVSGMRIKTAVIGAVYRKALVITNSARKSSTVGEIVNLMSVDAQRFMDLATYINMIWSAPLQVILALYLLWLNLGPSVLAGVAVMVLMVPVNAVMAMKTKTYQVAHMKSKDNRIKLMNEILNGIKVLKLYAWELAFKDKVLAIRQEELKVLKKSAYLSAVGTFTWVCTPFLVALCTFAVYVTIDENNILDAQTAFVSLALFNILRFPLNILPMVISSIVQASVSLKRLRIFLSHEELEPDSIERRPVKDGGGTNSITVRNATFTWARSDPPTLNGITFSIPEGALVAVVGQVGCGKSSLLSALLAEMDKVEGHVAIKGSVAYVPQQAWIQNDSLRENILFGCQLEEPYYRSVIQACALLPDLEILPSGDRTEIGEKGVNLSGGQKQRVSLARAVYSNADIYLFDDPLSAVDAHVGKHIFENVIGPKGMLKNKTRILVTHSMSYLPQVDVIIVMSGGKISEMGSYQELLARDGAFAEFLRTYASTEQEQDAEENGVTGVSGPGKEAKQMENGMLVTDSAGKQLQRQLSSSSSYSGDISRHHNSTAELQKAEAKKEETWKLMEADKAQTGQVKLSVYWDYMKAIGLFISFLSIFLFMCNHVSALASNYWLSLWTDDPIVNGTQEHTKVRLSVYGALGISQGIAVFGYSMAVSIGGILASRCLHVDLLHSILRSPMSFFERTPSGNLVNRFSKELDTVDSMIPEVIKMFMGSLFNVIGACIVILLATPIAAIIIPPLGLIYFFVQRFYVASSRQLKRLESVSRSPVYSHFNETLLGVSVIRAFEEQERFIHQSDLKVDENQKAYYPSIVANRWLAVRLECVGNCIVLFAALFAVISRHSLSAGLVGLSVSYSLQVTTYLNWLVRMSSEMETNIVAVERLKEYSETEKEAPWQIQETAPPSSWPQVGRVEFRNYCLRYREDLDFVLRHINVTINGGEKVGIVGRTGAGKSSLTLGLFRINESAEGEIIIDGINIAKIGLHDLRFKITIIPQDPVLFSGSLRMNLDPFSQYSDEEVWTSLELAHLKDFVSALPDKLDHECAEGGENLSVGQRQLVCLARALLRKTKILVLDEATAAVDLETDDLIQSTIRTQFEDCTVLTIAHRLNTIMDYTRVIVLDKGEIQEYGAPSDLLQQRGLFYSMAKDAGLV

Row | inhibition (INH) [1] | inhibition (INH) [2] | Emax at 0.5 h (ABCG2 [3]) | inhibition (INH) [5] | Activity [7] | inhibition (INH) [9] | IC50 [12] | inhibition (INH) [12] | Activity [13] | fold change (FC) [15] | fold change (FC) [16] | SMILES | EC50 [4] | inhibition at 72 h, 1 µM (ABCG2 [6]) | inhibition at 72 h, 0.2 µM (ABCG2 [8]) | EC50 [10] | Emax at 0.5 h (ABCG2 [11]) | Emax at 0.5 h (ABCG2 [14])
1 | Not Active | Active | 80% | Active | 101% | Not Active | 290 nM | Dose-dependent effect | 96.4% | – | – | COc1ccc2c(CCNC(=O)c3cc(=O)c4c(OCc5ccc(Br)cc5)cccc4o3)c[nH]c2c1 | 80 nM | > 72% | > 50% | 100 nM | 89% | 97%
2 | Not Active | Active | 80% | Active | 98% | Not Active | 1100 nM | Dose-dependent effect | 88.7% | – | – | Cn1cc(CCNC(=O)c2cc(=O)c3c(OCc4ccc(Br)cc4)cccc3o2)c2ccccc21 | 220 nM | > 61% | > 4% | 300 nM | 102% | 85%
3 | – | – | – | – | – | – | – | – | – | 3.2 | – | Cc1cn(-c2cc(NC(=O)c3ccc(C)c(Nc4nccc(-c5cccnc5)n4)c3)cc(C(F)(F)F)c2)cn1 [NILOTINIB] | – | – | – | – | – | –
4 | – | – | – | – | – | – | – | – | – | – | 2.4 | COc1cc2nc(N3CCN(C(=O)c4ccco4)CC3)nc(N)c2cc1OC [PRAZOSIN] | – | – | – | – | – | –

Reference: ChEMBL document CHEMBL3108696, “Structure-activity relationships of chromone derivatives toward the mechanism of interaction with and inhibition of breast cancer resistance protein ABCG2” (J Med Chem, 2013)
